PAX8 reporter – inhibitors of PAX8-driven TPO luciferase reporter, primary screen, RMG-I cells, single concentration; SteadyGlo, 24 h; AID 652154, 2013; inhibition, % at 12.6 µM; 360,000 tested, 1.2% active;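 active = mean replicate inhibition at least 60% with every replicate also reaching 60%; inconclusive = only one of the two criteria is met; inactive = mean below 60% and not all replicates reaching 60%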;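 also: luciferase light reporting Pax8 driven TPO promoter activity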
CDK5 inh – inhibitors of human CDK5/p35 kinase, primary screen, biochemical, single concentration; Cyclin-dependent kinase 5 (Homo sapiens) + Cyclin-dependent kinase 5 activator 1 (Homo …; Recombinant CDK5/p35, ADP-Glo luminescence, 60 min; inhibition, % at 10 µM; 330,000 tested, 0.01% active; AID 488839, 2010;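 active = highest replicate inhibition of at least 50% and at least 75% of replicates reaching 50%; inconclusive = only one of the two criteria met; inactive = both criteria failed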
Target sequence (Q00535 whole entry, looked up): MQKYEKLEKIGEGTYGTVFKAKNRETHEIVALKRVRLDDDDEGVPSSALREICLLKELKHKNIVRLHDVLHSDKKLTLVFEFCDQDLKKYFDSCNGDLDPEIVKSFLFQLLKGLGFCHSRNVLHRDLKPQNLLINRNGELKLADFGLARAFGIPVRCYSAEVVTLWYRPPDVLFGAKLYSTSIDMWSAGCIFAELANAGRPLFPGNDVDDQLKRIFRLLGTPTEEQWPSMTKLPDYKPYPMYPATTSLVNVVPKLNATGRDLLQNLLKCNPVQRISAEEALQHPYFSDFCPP
Target sequence (Q15078 whole entry, looked up): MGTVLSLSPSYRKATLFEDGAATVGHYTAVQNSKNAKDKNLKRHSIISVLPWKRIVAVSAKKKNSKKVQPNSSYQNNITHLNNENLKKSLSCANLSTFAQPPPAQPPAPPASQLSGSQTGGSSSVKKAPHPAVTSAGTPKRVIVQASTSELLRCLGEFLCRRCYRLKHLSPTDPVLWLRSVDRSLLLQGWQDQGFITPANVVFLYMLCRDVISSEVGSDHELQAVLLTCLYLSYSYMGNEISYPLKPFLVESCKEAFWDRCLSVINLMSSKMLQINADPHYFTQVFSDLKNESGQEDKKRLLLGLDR
Cneo AK release – Cryptococcus neoformans cell lysis inducers, primary screen, AK release luminescence, single concentration | lysis activity, % at 15 µM | C. neoformans lysis, adenylate kinase release luminescence, 4 h; normalised: neutral wells 0, clomiphene wells 100 | 360,000 tested, 0.2% active;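 active = mean lysis activity across replicates of at least 80%, whatever share of replicates individually reach that level; inactive = mean lysis activity below 80%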
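Test system: log-phase Cryptococcus neoformans yeast cells. Input: 5 × 10^6 yeast cells/mL. Medium: fresh YPD growth medium. Doses: single dose. Incubation: static 4 h at 37 °C with compound, 1 h detection. Measured by: luminescent adenylate kinase detection reagent. Read-out: signal increase indicating cell lysis. Benchmarks: Clomiphene.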
dFosB act – activators of delta FosB homodimer, primary screen, biochemical, fluorescence polarization, TAMRA-CDK5 oligo, single point; activation, % at 25 µM; Protein FosB (Mus musculus), P13346; 340,000 tested, 0.99% active; AID 493131, 2011; purified delta FosB; percent of positive-control signal above neutral wells;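 active = mean activation above about 17%, with every replicate also reaching it, limit read from the data, passing the limit was not always enough; inconclusive = only one of the two conditions met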
Env fusion inh – inhibitors of HIV-1 Env-driven cell-cell fusion, primary screen, HeLa-JRFL effector, CEM21 target cells, luciferase; 360,000 tested, 1.1% active; inhibition, % at 12.3 µM;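 active = mean replicate inhibition score of at least 50 and every replicate individually at or above 50; inconclusive = only one of the two criteria met; inactive = mean below 50 and not all replicates reaching 50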
INS-1E GSIS act – GLuc luminescence reporter in INS-1E cells, primary screen for activators of glucose-dependent secretion of insulin; INS-1E GLuc reporter insulin secretion, 2-3 h; activation, % at 16.6 µM; 370,000 tested, 0.61% active; AID 743287, 2014;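 active = lowest replicate activation of at least 40%, so every replicate reaches that level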
Large screens that a line does not name were inactive; ! = not active in a repeat; [ ] = dose if it differs, or a comment. An excerpt weighted towards active compounds, which were near 2.9% of everything screened.

O=C(O)CCC1(CCC(=O)O)CCCC(CCC(=O)O)(CCC(=O)O)C1=O	INS-1E GSIS act 46.6
C/C(=N\NC(=O)c1cccc2ccccc12)c1ccccn1	PAX8 reporter 65.4
COc1cc(C2CC(=O)c3c([nH]c(C(=O)OCCOC(C)C)c3C)C2)cc(OC)c1OC (stereo not given)	Env fusion inh 55.1
CCc1n[nH]c(=S)n1/N=C/c1c(C)nn(-c2ccccc2)c1Cl	none
C[C@H]1CN([C@@H](C)CO)S(=O)(=O)c2ccc(C3=CCCC3)cc2O[C@H]1CN(C)C(=O)C1CCOCC1	none (no result: CDK5 inh, dFosB act)
O=C(CN1CCOCC1)NCC[C@H]1CC[C@H](NS(=O)(=O)c2ccc(Cl)cc2)[C@H](CO)O1	none (no result: CDK5 inh, dFosB act)
C[C@@]12C(=O)Nc3ccc(Br)cc3C(=O)N1[C@H]1c3cc(Cl)ccc3OC[C@@H]1[C@@H]2c1ccccc1	dFosB act 25 (no result: PAX8 reporter, Env fusion inh, INS-1E GSIS act)
C[C@H]1CN([C@@H](C)CO)C(=O)Cc2cc(NC(=O)Cn3cnnn3)ccc2O[C@H]1CN(C)S(=O)(=O)c1cn(C)cn1	none (no result: CDK5 inh, dFosB act)
C1CCN(CCCNC2C3CC4CC(C3)CC2C4)C1 (stereo not given)	INS-1E GSIS act 40
Cc1noc(C)c1NC(=O)Nc1ccc2c(c1)C(=O)N([C@H](C)CO)C[C@H](C)[C@H](CN(C)C(=O)C1CCCCC1)OCCCC[C@H](C)O2	none (no result: CDK5 inh, dFosB act)
O=C(C[C@H]1C[C@@H]2c3cc(NS(=O)(=O)c4ccccc4)ccc3O[C@@H]2[C@H](CO)O1)NC1CCCCC1	none (no result: CDK5 inh, dFosB act)
COc1ccc(CN(C)C(=O)Cn2cc(C)c(=O)[nH]c2=O)cc1OC	INS-1E GSIS act 44 (no result: Env fusion inh)
COc1ccc(NC(=O)Nc2ccc3c(c2)C(=O)N([C@@H](C)CO)C[C@H](C)[C@H](CN(C)Cc2ccc(Oc4ccccc4)cc2)O3)cc1	none (no result: CDK5 inh, dFosB act)
C[C@@H]1CN([C@@H](C)CO)C(=O)c2ccccc2-c2ccccc2CO[C@@H]1CN(C)C(=O)Nc1ccc2c(c1)OCO2	Env fusion inh 59[16.7 µM] (no result: CDK5 inh, dFosB act)
O=C(Nc1ccccc1)N[C@H]1CC[C@H](CCNC(=O)c2ccccc2F)O[C@@H]1CO	none (no result: CDK5 inh, dFosB act)
CCOC(=O)C1CCCN(C(=O)c2ccc3c(c2)C(C)(C)CCC3(C)C)CC1 (stereo not given)	Env fusion inh 60 (no result: CDK5 inh, dFosB act)
COc1ccc(-c2noc(CCC(=O)O)n2)cc1	none (no result: Cneo AK release)
C[C@@H]1CN([C@@H](C)CO)C(=O)c2cccc(NC(=O)C3CC3)c2O[C@H]1CN(C)C(=O)Nc1ccc(C(F)(F)F)cc1	none (no result: PAX8 reporter, CDK5 inh, dFosB act)
C[C@@H]1CN(C)C(=O)Cc2ccccc2O[C@@H]1CN(C)C(=O)OC(C)(C)C	none (no result: PAX8 reporter, CDK5 inh, Cneo AK release, dFosB act, Env fusion inh)
C[C@H](CO)N1C[C@H](C)[C@H](CN(C)C(=O)Nc2ccc(N3CCCCC3)cc2)OCc2cn(nn2)CCCC1=O	none (no result: PAX8 reporter, CDK5 inh, dFosB act)
C[C@@H]1CN([C@H](C)CO)C(=O)c2cc(NC(=O)Nc3ccc(C(F)(F)F)cc3)ccc2O[C@@H](C)CCCCO[C@H]1CN(C)S(C)(=O)=O	PAX8 reporter 73.0 (no result: CDK5 inh, dFosB act)
O=C(C[C@@H]1CC[C@@H]2[C@H](COC[C@H](O)CN2S(=O)(=O)c2cccc(Cl)c2)O1)Nc1ccc(-c2ccccc2)cc1	PAX8 reporter 93.7 (no result: CDK5 inh, dFosB act, Env fusion inh)
COc1ccc(C2CC(=O)C(c3ccc(Cl)c(Cl)c3)=CN2Cc2ccccc2)cc1 (stereo not given)	none (no result: CDK5 inh, Cneo AK release, dFosB act, INS-1E GSIS act)
CCOC(=O)c1c(CSC(=N)N)n(C)c2cc(Br)c(OC(C)=O)cc12	none (no result: Cneo AK release, INS-1E GSIS act)
Cc1cn2c(N)c(/C=C3\C=Nc4ccccc43)c(=O)nc2s1	dFosB act 19 (no result: Cneo AK release)
CC(=NNC(=S)Nc1cccc(C)c1)c1ccccn1	PAX8 reporter 77.9 (no result: Cneo AK release, INS-1E GSIS act)
COc1cccc(-c2ccc3c(c2)O[C@@H](CN(C)C)[C@H](C)CN([C@H](C)CO)S3(=O)=O)c1	none (no result: PAX8 reporter, CDK5 inh, dFosB act)
Cc1noc(C)c1NC(=O)N(C)C[C@@H]1OCCCC[C@H](C)Oc2ccc(NS(=O)(=O)c3cccs3)cc2C(=O)N([C@@H](C)CO)C[C@H]1C	none (no result: CDK5 inh, dFosB act)
CC(NCCC(Cc1ccccc1)c1ccco1)c1ccccc1 (stereo not given)	none
COc1ccccc1S(=O)(=O)N(C)C[C@@H]1Oc2cc(C#CCC3CCCC3)ccc2S(=O)(=O)N([C@H](C)CO)C[C@@H]1C	PAX8 reporter 64.1 (no result: CDK5 inh, dFosB act)
C[C@H]1CCCCO[C@H](CN(C)Cc2ccccc2)[C@@H](C)CN([C@@H](C)CO)C(=O)c2cc(NC(=O)Nc3ccc(C(F)(F)F)cc3)ccc2O1	PAX8 reporter 120 (no result: CDK5 inh, dFosB act)
CC[C@@]1(C(=O)OC)N[C@H](CN(C)C(=O)Nc2ccc(F)cc2)[C@@H]2C(=O)N(Cc3ccccc3)C(=O)[C@@H]21	Env fusion inh 94 (no result: INS-1E GSIS act)
Cc1cc(C(=O)Nc2cccc3c2O[C@H](CN(C)Cc2ccc(Oc4ccccc4)cc2)[C@@H](C)CN([C@H](C)CO)C3=O)n(C)n1	PAX8 reporter 76 (no result: CDK5 inh, dFosB act)
CC=Cc1ccc2n(c1=O)C[C@H]1[C@H](CO)[C@@H](C(=O)N[C@@H](C)c3ccccc3)[C@@H]2N1CC1CC1 (mixture of isomers)	none (no result: CDK5 inh, dFosB act, Env fusion inh)
COc1ccc(NC(=O)Nc2ccc3c(c2)C(=O)N([C@H](C)CO)C[C@@H](C)[C@@H](CN(C)S(C)(=O)=O)O3)cc1	none (no result: PAX8 reporter, CDK5 inh, dFosB act, Env fusion inh)
CO[C@H]1CN(C)C(=O)c2ccc(NS(C)(=O)=O)cc2OC[C@H](C)N(C(=O)C2CCC2)C[C@@H]1C	none (no result: CDK5 inh, dFosB act, Env fusion inh)
O=C1C(Cc2ccccc2)NC(=S)N1Cc1ccccc1 (stereo not given)	none (no result: Cneo AK release)
COc1ccnc(N2CCN(c3cccc(C(F)(F)F)c3)CC2)c1C#N	INS-1E GSIS act 73 (no result: PAX8 reporter)
C[C@@H]1CCCCO[C@H](CN(C)S(=O)(=O)c2ccc(F)cc2)[C@@H](C)CN([C@H](C)CO)C(=O)c2cc(NC(=O)Nc3ccc(C(F)(F)F)cc3)ccc2O1	PAX8 reporter 74!, Env fusion inh inconclusive (no result: CDK5 inh, dFosB act)
CCOc1ccc(CCNC(=O)c2nnn(CC(=O)Nc3ccc(OC)cc3)c2N)cc1OCC	none

Screening data: PubChem BioAssay, Broad Institute
